Test results from ChEMBL document CHEMBL3865832, “Rhizovarins A-F, Indole-Diterpenes from the Mangrove-Derived Endophytic Fungus Mucor irregularis QEN-189” (J Nat Prod, 2016).
Structures can show the parent of a compound that is named as a salt.

Assays:
[1] = Cytotoxicity against human HL60 cells after 48 hrs by MTT assay; format: functional, cell-based; conditions: HL-60, 48 h
In short: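 HL-60 human leukemia cells; viability read by MTT reduction, with adriamycin as positive control.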

[2] = Cytotoxicity against human A549 cells after 48 hrs by SRB assay; format: functional, cell-based; conditions: A549, 48 h
In short: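 A549 human lung adenocarcinoma cells; cytotoxicity read by sulforhodamine B (SRB) staining, with adriamycin as positive control.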

C=C(C)[C@H]1O[C@H]2CC[C@@]3(C)[C@@](O)(CC[C@H]4[C@@H]5OC(C)(C)[C@H]6C[C@@H]7C(=C)Cc8c(Cl)cc9[nH]c(c5c9c8[C@@]76O)[C@@]43C)[C@]23O[C@@H]3[C@H]1O
IC50 [1]: 7 µM | IC50 [2]: 8.4 µM

C=C(C)[C@H]1O[C@H]2CC[C@@]3(C)[C@@](O)(CC[C@H]4[C@@H]5OC(C)(C)[C@H]6C[C@@H]7C(=C)Cc8ccc9[nH]c(c5c9c8[C@@]76O)[C@@]43C)[C@]23O[C@@H]3[C@H]1O
IC50 [1]: > 10 µM | IC50 [2]: > 10 µM

C=C(C)[C@H]1O[C@H]2CC[C@@]3(C)[C@@](O)(CC[C@H]4Cc5c([nH]c6ccccc56)[C@@]43C)[C@]23O[C@@H]3[C@H]1O
IC50 [1]: > 10 µM | IC50 [2]: > 10 µM

C=C1Cc2ccc3[nH]c4c5c3c2[C@H]2[C@@H]1C[C@@H]2C(C)(C)O[C@H]5[C@@H]1CC[C@@]2(O)C3=C[C@@H](O)[C@@H](C(=C)C)O[C@H]3CC[C@]2(C)[C@@]41C
IC50 [1]: > 10 µM | IC50 [2]: > 10 µM

C=C(C)[C@H]1O[C@H]2CC[C@@]3(C)[C@@](O)(CC[C@]4(OC)O[C@@H]5OC(C)(C)[C@H]6C[C@@H]7C(=C)Cc8c(Cl)cc9[nH]c(c5c9c8[C@@]76O)[C@@]43C)[C@]23O[C@@H]3[C@H]1O
IC50 [1]: 5 µM | IC50 [2]: 6.3 µM

CC(C)(O)[C@H]1O[C@H]2CC[C@@]3(C)[C@@H](CC[C@H]4Cc5c([nH]c6ccccc56)[C@@]43C)C2=C[C@H]1O
IC50 [1]: 2.6 µM | IC50 [2]: 4.6 µM

C=C1Cc2ccc3[nH]c4c(c3c2[C@H]2[C@@H]1C[C@@H]2C(C)(C)O)[C@@H](OC)[C@@H]1CC[C@@]2(O)[C@@]35O[C@@H]3[C@@H](O)[C@@H](C(=C)C)O[C@H]5CC[C@]2(C)[C@@]41C
IC50 [1]: > 10 µM | IC50 [2]: 9.2 µM

C=C1Cc2ccc3[nH]c4c(c3c2[C@H]2[C@@H]1C[C@@H]2C(C)(C)O)C[C@@H]1CC[C@@]2(O)C3=C[C@@H](O)[C@@H](C(=C)C)O[C@H]3CC[C@]2(C)[C@@]41C
IC50 [1]: > 10 µM | IC50 [2]: > 10 µM

C=C(C)[C@H]1O[C@H]2CC[C@@]3(C)[C@@](O)(CC[C@]4(OC)O[C@@H]5OC(C)(C)[C@H]6C[C@@H]7C(=C)Cc8ccc9[nH]c(c5c9c8[C@@]76O)[C@@]43C)[C@]23O[C@@H]3[C@H]1O
IC50 [1]: > 10 µM | IC50 [2]: > 10 µM

C=C(C)[C@H]1O[C@H]2CC[C@@]3(C)[C@@](O)(CC[C@]4(O)O[C@@H]5OC(C)(C)[C@H]6C[C@@H]7C(=C)Cc8c(Cl)cc9[nH]c(c5c9c8[C@@]76O)[C@]34C)[C@]23O[C@@H]3[C@H]1O
IC50 [1]: 9.6 µM | IC50 [2]: 11.5 µM

C=C(C)[C@H]1O[C@H]2CC[C@@]3(C)[C@@](O)(CC[C@H]4Cc5c([nH]c6ccccc56)[C@@]43C)C2=C[C@H]1O
IC50 [1]: > 10 µM | IC50 [2]: > 10 µM

C=C(C)[C@@H]1CC=C2[C@H](CC[C@@]3(C)[C@@]2(O)CC[C@H]2Cc4c([nH]c5ccc6c(c45)[C@@H]4[C@@H](C(C)(C)O)C[C@@H]4C6(C)C)[C@@]23C)O1
IC50 [1]: > 10 µM | IC50 [2]: > 10 µM

CC(=O)OC(C)(C)[C@H]1O[C@H]2CC[C@@]3(C)[C@@H](CC[C@H]4Cc5c([nH]c6ccccc56)[C@@]43C)C2=CC1=O
IC50 [1]: > 10 µM | IC50 [2]: > 10 µM

C=C(C)[C@H]1C[C@H](C(C)(C)O)[C@H]1c1cccc2c1C(=O)C[C@@H]1CC[C@@]3(O)C4=C[C@@H](O)[C@@H](C(=C)C)O[C@H]4CC[C@]3(C)[C@@]1(C)C(=O)N2
IC50 [1]: > 10 µM | IC50 [2]: > 10 µM

COc1cccc2c1C(=O)c1c(O)c3c(c(O)c1C2=O)C[C@@](O)(C(=O)CO)C[C@@H]3O[C@H]1C[C@H](N)[C@H](O)[C@H](C)O1 [DOXORUBICIN HYDROCHLORIDE]
IC50 [1]: 0.067 µM | IC50 [2]: 0.3 µM

C=C1Cc2ccc3[nH]c4c5c3c2[C@H]2[C@@H]1C[C@@H]2C(C)(C)O[C@H]5[C@@H]1CC[C@@]2(O)[C@@]35O[C@@H]3[C@@H](O)[C@@H](C(=C)C)O[C@H]5CC[C@]2(C)[C@@]41C [PENITREM B]
IC50 [1]: > 10 µM | IC50 [2]: > 10 µM

C=C1Cc2c(Cl)cc3[nH]c4c5c3c2[C@H]2[C@@H]1C[C@@H]2C(C)(C)O[C@H]5[C@@H]1CC[C@@]2(O)C3=C[C@@H](O)[C@@H](C(=C)C)O[C@H]3CC[C@]2(C)[C@@]41C [PENITREM C]
IC50 [1]: 4.7 µM | IC50 [2]: 8 µM

C=C1Cc2c(Cl)cc3[nH]c4c5c3c2[C@H]2[C@@H]1C[C@@H]2C(C)(C)O[C@H]5[C@@H]1CC[C@@]2(O)[C@@]35O[C@@H]3[C@@H](O)[C@@H](C(=C)C)O[C@H]5CC[C@]2(C)[C@@]41C [PENITREM F]
IC50 [1]: 3.3 µM | IC50 [2]: 8.2 µM
